Results on 28 molecules are retold here after ChEMBL document CHEMBL1129319, “Design and synthesis of new linear and cyclic bradykinin antagonists” (J Med Chem, 1996).

Activity calls are given as the source filed them. The calls are words filed in the database; no cut-off is given here. Numbered stars: 1 amine (or outer) side, 2 acyl side, 3 side chain; on linkers, the order of the positions; unused ones are H or OH. Square brackets hold non-standard residues; d marks the D form. Peptide text beside a SMILES is read from it. * marks the point of attachment. ξ: configuration not given here. X1 = NC(N)=NCCC[C@@H](NC(=O)[C@H](Cc1ccccc1)NC(=O)N1CCC[C@H]1C(=O)[C@H](CO)N*)C(=O)O; Pentanoyl(5-guanidino) = NC(N)=NCCCCC(=O)*; Butanoyl(4-guanidino) = N=C(N)NCCCC(=O)*; Oic(3aξ,7aξ) = O=C(O)[C@@H]1CC2CCCCC2N1; NH(CH2)9CO = O=C(CCCCCCCCCN[*:1])[*:2]; Tic = O=C(O)[C@@H]1Cc2ccccc2CN1; 2Thi = N[C@@H](Cc1cccs1)C(=O)O; X2 = N=C(N)NCCCCCC(=O)*; GABA = NCCCC(=O)O

In one experiment the target is T1, B2 bradykinin receptor (Oryctolagus cuniculus, UniProt Q28642).
T1 sequence (Q28642 whole entry): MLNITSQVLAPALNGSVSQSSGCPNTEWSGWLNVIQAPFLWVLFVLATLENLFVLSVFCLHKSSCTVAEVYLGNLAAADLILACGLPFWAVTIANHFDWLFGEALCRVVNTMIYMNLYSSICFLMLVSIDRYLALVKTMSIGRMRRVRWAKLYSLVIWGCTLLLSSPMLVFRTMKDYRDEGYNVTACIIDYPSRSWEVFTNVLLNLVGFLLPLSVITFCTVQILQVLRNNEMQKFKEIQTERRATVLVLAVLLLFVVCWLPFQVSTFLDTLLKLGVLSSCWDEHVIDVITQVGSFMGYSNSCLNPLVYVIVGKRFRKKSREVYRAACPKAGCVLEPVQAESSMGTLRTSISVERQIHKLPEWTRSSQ
The experiment is described as follows: In vitro antagonistic activity against kinin-induced rabbit jugular vein contraction. The experiment is classed as functional. Particulars: for Kb: read-out: pA2 (converted). An outline of the steps:
(§1)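 Rabbit jugular vein rings (B2 tissue), reference KCl 60 mM contraction then 45 min rest; antagonist, usually 10-7, 10^-6 and 10^-5 M, incubated 45 min before cumulative bradykinin; one curve per ring; pA2 by Tallarida's method with Schild slope constrained to unity, or pKB from EC50 ratio when activity appeared only at 10^-5 M.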

Experiment [1] concerns the target T2, B2 bradykinin receptor (Homo sapiens) (UniProt P30411).
T2 sequence (whole entry): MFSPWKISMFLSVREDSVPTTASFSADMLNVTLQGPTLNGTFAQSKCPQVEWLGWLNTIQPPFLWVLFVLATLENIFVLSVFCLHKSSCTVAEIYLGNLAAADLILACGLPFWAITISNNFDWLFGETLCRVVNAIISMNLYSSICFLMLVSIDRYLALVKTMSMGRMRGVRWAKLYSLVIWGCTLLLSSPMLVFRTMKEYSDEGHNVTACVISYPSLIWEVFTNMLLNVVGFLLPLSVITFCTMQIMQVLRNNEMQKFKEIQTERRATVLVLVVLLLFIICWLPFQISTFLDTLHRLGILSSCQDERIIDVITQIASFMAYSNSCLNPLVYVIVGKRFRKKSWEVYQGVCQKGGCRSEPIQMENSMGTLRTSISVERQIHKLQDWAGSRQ
The experiment in a line: Antagonistic activity against bradykinin B2 receptor as human umbilical vein contraction. The experiment is classed as functional, tissue-based. Put shortly:
(§2)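 Endothelium-denuded human umbilical vein rings in Krebs (37 °C, 95% O2/5% CO2, pH 7.40), 2-4 g load, pretreated with indomethacin 5 × 10^-6 M and L-nitroarginine 10^-4 M; antagonist incubated 45 min before a single cumulative bradykinin curve per ring; isometric contraction as % of KCl (60 mM) reference; pKB from KB = [Ant]/(concentration ratio − 1).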

The target in experiment [2] is T3, B2 bradykinin receptor (Oryctolagus cuniculus) (UniProt Q28642).
T3 sequence (whole entry): T1 sequence (Q28642 whole entry)
The experiment in a line: In vitro antagonistic activity against kinin-induced rabbit jugular vein contraction by bradykinin B2 receptor; in = inactive at 10e-5M. It counts as functional. An outline of the steps: as §1

In experiment [3] the target is T3, B2 bradykinin receptor (Oryctolagus cuniculus). The experiment is described as follows: In vitro antagonistic activity against kinin-induced rabbit jugular vein contraction by bradykinin B2 receptor; in = inactive at 10e-5M. The experiment is classed as functional. Put shortly: as §1
The target in experiment [4] is T2, B2 bradykinin receptor (Homo sapiens). The experiment in a line: Antagonistic activity against bradykinin B2 receptor as human umbilical vein contraction; in = inactive at 10e-5M. The experiment is classed as functional, tissue-based. Put shortly: as §2

As for `NCCCC(=O)N[C@@H](Cc1ccccc1)C(=O)N1Cc2ccccc2C[C@H]1C(=O)N1C2CCCCC2C[C@H]1C(=O)N[C@@H](CCCN=C(N)N)C(=O)O` (some centres undefined) (H-[GABA]F[Tic][Oic(3aξ,7aξ)]R-OH), the Kb at B2 bradykinin receptor was 363 nM.

Consider `NC(N)=NCCC[C@@H]1NC(=O)[C@@H]2CC3CCCCC3N2C(=O)[C@H]2Cc3ccccc3CN2C(=O)[C@H](CO)NC(=O)[C@H](Cc2cccs2)NC(=O)CCNC1=O` (some centres undefined), for which, on B2 bradykinin receptor, the Kb is 75.9 nM.

For `C[C@@H]1NC(=O)CNC(=O)[C@H](CCCN=C(N)N)NC(=O)[C@@H]2CC3CCCCC3N2C(=O)[C@H]2Cc3ccccc3CN2C1=O` (some centres undefined), the Kb on B2 bradykinin receptor is 240 nM.

For the molecule `N=C(N)NCCCCCC(=O)N[C@@H](Cc1cccs1)C(=O)N1Cc2ccccc2C[C@H]1C(=O)N1C2CCCCC2C[C@H]1C(=O)N[C@@H](CCCNC(=N)N)C(=O)O` (some centres undefined) (X2-[2Thi][Tic][Oic(3aξ,7aξ)]R-OH), the Kb on B2 bradykinin receptor is 3390 nM.

Take `C[C@@H]1NC(=O)CCCNC(=O)[C@H](CCCN=C(N)N)NC(=O)[C@@H]2CC3CCCCC3N2C(=O)[C@H]2Cc3ccccc3CN2C(=O)[C@H](CO)NC1=O` (some centres undefined): on B2 bradykinin receptor, the Kb was 309 nM.

By pKb is commonly meant −log10 of the Kb, conventionally taken in molar units. Consider `NC(N)=NCCC[C@H](NC(=O)[C@@H](Cc1ccccc1)NC(=O)[C@@H](N)CCCN=C(N)N)C(=O)N1CCC[C@H]1C(=O)N1CCC[C@H]1C(=O)NCC(=O)N[C@@H](Cc1ccccc1)C(=O)N[C@@H](CO)C(=O)[C@@H]1CCCN1C(=O)N[C@@H](Cc1ccccc1)C(=O)N[C@H](CCCN=C(N)N)C(=O)O` (H-R[dF]RPPGF-X1), for which the pKb in experiment [1] came to 5.16.

Turning to `N=C(N)NCCCCC(=O)N[C@@H](Cc1cccs1)C(=O)N1Cc2ccccc2C[C@H]1C(=O)N1C2CCCCC2C[C@H]1C(=O)N[C@@H](CCCNC(=N)N)C(=O)O` (some centres undefined) ({Pentanoyl(5-guanidino)}-[2Thi][Tic][Oic(3aξ,7aξ)]R-OH), the Kb on B2 bradykinin receptor is 3020 nM.

The term pA2 denotes the negative logarithm of the molar antagonist concentration that doubles the agonist concentration needed for the same response. As for `NC(N)=NCCC[C@H](NC(=O)[C@@H]1CC2CCCCC2N1C(=O)[C@@H]1Cc2ccccc2CN1C(=O)[C@H](CO)NC(=O)[C@@H](N)Cc1cccs1)C(=O)O` (some centres undefined) (H-[2Thi]S[Tic][Oic(3aξ,7aξ)]R-OH), the pA2 result in experiment [2] is “inactive”.

Regarding `N=C(N)NCCC[C@@H]1NC(=O)[C@H](CCCNC(=N)N)NC(=O)[C@@H]2CC3CCCCC3N2C(=O)[C@H]2Cc3ccccc3CN2C(=O)[C@H](Cc2cccs2)NC1=O` (some centres undefined), the Kb on B2 bradykinin receptor was 75.9 nM.

In the case of `NC(N)=NCCC[C@H](NC(=O)[C@@H]1CC2CCCCC2N1C(=O)[C@@H]1Cc2ccccc2CN1C(=O)[C@H](CO)NC(=O)[C@@H](N)Cc1ccccc1)C(=O)O` (some centres undefined) (H-FS[Tic][Oic(3aξ,7aξ)]R-OH), the Kb at B2 bradykinin receptor is 912 nM.

For `NC(N)=NCCC[C@H](NC(=O)[C@@H]1CC2CCCCC2N1C(=O)[C@@H]1Cc2ccccc2CN1C(=O)[C@H](Cc1cccs1)NC(=O)[C@@H](N)CCCN=C(N)N)C(=O)O` (some centres undefined) (H-R[2Thi][Tic][Oic(3aξ,7aξ)]R-OH), on B2 bradykinin receptor, the Kb is 794 nM.

On to `C[C@@H]1NC(=O)[C@H](Cc2c[nH]c3ccccc23)NC(=O)CCCNC(=O)[C@H](CCCN=C(N)N)NC(=O)[C@@H]2CC3CCCCC3N2C(=O)[C@H]2Cc3ccccc3CN2C1=O` (some centres undefined), for which, at B2 bradykinin receptor, the Kb is 490 nM.

As to `C[C@@H]1NC(=O)[C@H](Cc2cccs2)NC(=O)CCCNC(=O)[C@H](CCCN=C(N)N)NC(=O)[C@@H]2CC3CCCCC3N2C(=O)[C@H]2Cc3ccccc3CN2C1=O` (some centres undefined), at B2 bradykinin receptor, the Kb was 63.1 nM.

Take `N=C(N)NCCC[C@@H]1NC(=O)[C@@H]2CC3CCCCC3N2C(=O)[C@H]2Cc3ccccc3CN2C(=O)[C@H](CO)NC(=O)[C@H](c2ccccc2)NC(=O)CCCNC1=O` (some centres undefined): the Kb at B2 bradykinin receptor was 537 nM.

In turn, `NCC(=O)N[C@@H](Cc1cccs1)C(=O)N1Cc2ccccc2C[C@H]1C(=O)N1C2CCCCC2C[C@H]1C(=O)N[C@@H](CCCN=C(N)N)C(=O)O` (some centres undefined) (H-G[2Thi][Tic][Oic(3aξ,7aξ)]R-OH) yielded a pKb in experiment [1] of 4.79. In experiment [3], the pA2 entry is “inactive”.

Turning to `NCCCC(=O)N[C@@H](Cc1cccs1)C(=O)N1Cc2ccccc2C[C@H]1C(=O)N1C2CCCCC2C[C@H]1C(=O)N[C@@H](CCCN=C(N)N)C(=O)O` (some centres undefined) (H-[GABA][2Thi][Tic][Oic(3aξ,7aξ)]R-OH), the Kb on B2 bradykinin receptor is 251 nM. The pKb result in experiment [4] was “inactive”.

Consider `N=C(N)NCCC[C@@H]1NC(=O)[C@@H]2CC3CCCCC3N2C(=O)[C@H]2Cc3ccccc3CN2C(=O)[C@H](CO)NC(=O)[C@H](Cc2cccs2)NC(=O)CCCNC1=O` (some centres undefined), for which the Kb at B2 bradykinin receptor was 45.7 nM.

For `N=C(N)NCCC[C@@H]1NC(=O)[C@@H]2CC3CCCCC3N2C(=O)[C@H]2Cc3ccccc3CN2C(=O)[C@H](Cc2cccs2)NC(=O)CNC1=O` (some centres undefined), the Kb at B2 bradykinin receptor is 40.7 nM. The molecule further displayed a pKb in experiment [1] of 4.93.

As to `N=C(N)NCCC[C@H](NC(=O)[C@@H]1CC2CCCCC2N1C(=O)[C@@H]1Cc2ccccc2CN1C(=O)[C@H](CO)NC(=O)[C@@H]1Cc2ccccc2CN1)C(=O)O` (some centres undefined) (H-[Tic]S[Tic][Oic(3aξ,7aξ)]R-OH), the pA2 result in experiment [2] was “inactive”.

Turning to `CN1CC(=O)N[C@@H](Cc2cccs2)C(=O)N2Cc3ccccc3C[C@@H]2C(=O)N2C3CCCCC3C[C@H]2C(=O)N[C@@H](CCCN=C(N)N)C1=O` (some centres undefined), the Kb at B2 bradykinin receptor is 219 nM.

The molecule `NCCCC[C@@H]1NC(=O)[C@H](CCCN=C(N)N)NC(=O)[C@@H]2C[C@@H]3CCCC[C@@H]3N2C(=O)[C@H]2Cc3ccccc3CN2C(=O)[C@H](Cc2cccs2)NC1=O` returned a pA2 at B2 bradykinin receptor of 6.84.

Consider `N=C(N)NCCC[C@@H]1NC(=O)[C@@H]2CC3CCCCC3N2C(=O)[C@H]2Cc3ccccc3CN2C(=O)[C@H](Cc2cccs2)NC(=O)CCCNC1=O` (some centres undefined), for which the Kb on B2 bradykinin receptor was 324 nM. In addition, in experiment [4], the pKb entry is “inactive”.

Turning to `NCCCCCCCCCC(=O)N[C@@H](Cc1cccs1)C(=O)N1Cc2ccccc2C[C@H]1C(=O)N1C2CCCCC2C[C@H]1C(=O)N[C@@H](CCCN=C(N)N)C(=O)O` (some centres undefined) ({NH(CH2)9CO}-[2Thi][Tic][Oic(3aξ,7aξ)]R-OH), the Kb on B2 bradykinin receptor was 468 nM.

For `N=C(N)NCCCC(=O)N[C@@H](Cc1cccs1)C(=O)N1Cc2ccccc2C[C@H]1C(=O)N1C2CCCCC2C[C@H]1C(=O)N[C@@H](CCCNC(=N)N)C(=O)O` (some centres undefined) ({Butanoyl(4-guanidino)}-[2Thi][Tic][Oic(3aξ,7aξ)]R-OH), the pA2 entry in experiment [3] was “inactive”.

For the molecule `C[C@@H]1NC(=O)[C@@H](Cc2ccccc2)NC(=O)CCCNC(=O)[C@H](CCCN=C(N)N)NC(=O)[C@@H]2CC3CCCCC3N2C(=O)[C@H]2Cc3ccccc3CN2C1=O` (some centres undefined), the pA2 result in experiment [3] was “inactive”.

`NCC(=O)N[C@@H](Cc1ccccc1)C(=O)N1Cc2ccccc2C[C@H]1C(=O)N1C2CCCCC2C[C@H]1C(=O)N[C@@H](CCCN=C(N)N)C(=O)O` (some centres undefined) (H-GF[Tic][Oic(3aξ,7aξ)]R-OH): at B2 bradykinin receptor, the Kb is 851 nM. In experiment [4], the pKb entry was “inactive”.

For `N=C(N)NCCC[C@@H]1NC(=O)[C@@H]2CC3CCCCC3N2C(=O)[C@H]2Cc3ccccc3CN2C(=O)[C@H](Cc2ccccc2)NC(=O)CNC1=O` (some centres undefined), the Kb on B2 bradykinin receptor is 117 nM. Moreover, in experiment [1], the pKb was found to be 5.13.

On to `N=C(N)NCCC[C@@H]1NC(=O)[C@@H]2CC3CCCCC3N2C(=O)[C@H]2Cc3ccccc3CN2C(=O)[C@H](CO)NC(=O)[C@@H]2Cc3ccccc3CN2C(=O)CCCNC1=O` (some centres undefined), for which the Kb on B2 bradykinin receptor was 437 nM.
